Results from ChEMBL document CHEMBL1148350, “Synthesis, biological activity, and three-dimensional quantitative structure-activity relationship model for a series of benzo[c]quinolizin-3-ones, nonsteroidal inhibitors of human steroid 5alpha-reductase 1” (J Med Chem, 2004).

Assays:
[1] = target: T1, 3-oxo-5-alpha-steroid 4-dehydrogenase 1 (Homo sapiens, UniProt P18405); assay: Inhibitory concentration against human recombinant steroid 5-alpha-reductase type I in stably transfected chinese hamster ovary (CHO) 1827 cells using [3H]testosterone.
T1 sequence (P18405 whole entry): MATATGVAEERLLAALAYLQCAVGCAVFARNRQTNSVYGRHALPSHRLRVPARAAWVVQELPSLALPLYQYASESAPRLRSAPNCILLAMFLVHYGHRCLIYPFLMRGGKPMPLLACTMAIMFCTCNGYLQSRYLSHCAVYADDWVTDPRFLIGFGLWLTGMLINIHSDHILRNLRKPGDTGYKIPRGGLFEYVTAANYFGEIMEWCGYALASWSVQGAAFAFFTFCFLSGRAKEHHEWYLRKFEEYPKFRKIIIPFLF
Summary of the method: (§1)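 Intact stably transfected CHO 1827 cells expressing human recombinant 5αR-1 were incubated 30 min with [3H]-testosterone at its Km (2 μM) plus inhibitor over 10^-9–10^-5 M. IC50 was obtained by four-parameter logistic fit. Finasteride served as reference inhibitor across repeated assays.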

[2] = Partition coefficient (logP); type: physicochemical; details: octanol/water
[3] = target: T1, 3-oxo-5-alpha-steroid 4-dehydrogenase 1; assay: Log of inhibitory concentration against human recombinant steroid 5-alpha-reductase type I in stably transfected chinese hamster ovary (CHO) 1827 cells using [3H]testosterone.; summary of the method: as §1
[4] = target: T2, 3-oxo-5-alpha-steroid 4-dehydrogenase 2 (Homo sapiens, UniProt P31213); assay: Inhibitory concentration against human recombinant steroid 5-alpha-reductase type 2 in stably transfected chinese hamster ovary 1827 cells using [3H]testosterone
T2 sequence (P31213 whole entry): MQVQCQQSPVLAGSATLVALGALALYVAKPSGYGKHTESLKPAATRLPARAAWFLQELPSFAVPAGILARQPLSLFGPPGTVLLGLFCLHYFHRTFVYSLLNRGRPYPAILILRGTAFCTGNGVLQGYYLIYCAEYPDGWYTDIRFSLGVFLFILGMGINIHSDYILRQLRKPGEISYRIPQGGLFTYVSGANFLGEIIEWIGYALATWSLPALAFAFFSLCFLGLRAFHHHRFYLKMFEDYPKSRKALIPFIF
Summary of the method: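 Intact stably transfected CHO 1827 cells incubated 30 min with [3H]testosterone at its Km concentration plus inhibitor over 10^-9–10^-5 M. IC50 fitted by four-parameter logistic equation. Finasteride run as reference inhibitor to check interassay reproducibility.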

| Compound | IC50 [1] [nM] | logP [2] | IC50 [3] [nM] | IC50 [4] [nM] |
| --- | --- | --- | --- | --- |
| Cc1ccc2c(c1)CCC1=CC(=O)CCN12 | – | 2.83 | – | – |
| CC1=C2CCc3cc(OCc4ccc(C(F)(F)F)cc4C(F)(F)F)ccc3N2CCC1=O | 149 | 6.41 | 148 | – |
| CC(C)(C)NC(=O)[C@H]1CC[C@H]2[C@@H]3CC[C@H]4NC(=O)C=C[C@]4(C)[C@H]3CC[C@]12C [FINASTERIDE] | – | – | – | 21 |
| CC1=C2CCc3cc(C(=O)Oc4ccccc4)ccc3N2CCC1=O | 942 | 4.64 | 933 | – |
| CC1=C2CCc3cc(C(=O)Oc4ccc(C(C)(C)C)cc4)ccc3N2CCC1=O | 560 | 6.47 | 562 | – |
| CCOC(=O)c1ccc2c(c1)CCC1=C(C)C(=O)CCN12 | 221 | 3.66 | 219 | – |
| CC1=C2CCc3cc(OCc4cc(C(F)(F)F)ccc4C(F)(F)F)ccc3N2CCC1=O | 393 | 6.41 | 389 | – |
| CC1=C2CCc3cc(C(=O)OC(C)C)ccc3N2CCC1=O | 731 | 3.97 | 724 | – |
| COc1ccc2c(c1)CCC1=C(C)C(=O)CCN12 | 178 | 2.87 | 182 | – |
| CC1=C2CCc3cc(/C=C/c4ccccc4)ccc3N2CCC1=O | 380 | 5.54 | 380 | – |
| CC1=C2CCc3cc(C(=O)Oc4ccc(C)cc4)ccc3N2CCC1=O | 1050 | 4.05 | 1050 | – |
| COC(=O)c1cccc(OC(=O)c2ccc3c(c2)CCC2=C(C)C(=O)CCN23)c1 | 965 | 4.86 | 955 | – |
| CC1=C2CCc3cc(OCc4ccccc4Cl)ccc3N2CCC1=O | 194 | 5.35 | 195 | – |
| CC1=C2CCc3ccccc3N2CCC1=O | – | 2.85 | – | – |
| O=C1C=C2CCc3cc(Cl)ccc3N2CC1 | – | 3.22 | – | – |
| CC1=C2CCc3cc(C(=O)OC(C)(C)C)ccc3N2CCC1=O | 1000 | 4.37 | 1000 | – |
| CC1=C2CCc3cc(-c4cccnc4)ccc3N2CCC1=O | 170 | 3.35 | 170 | – |
| O=C1C=C2CCc3ccccc3N2CC1 | – | 2.33 | – | – |
| CC1=C2CCc3cc(-c4ccco4)ccc3N2CCC1=O | 133 | 4.12 | 132 | – |
| CC1=C2CCc3cc(C)ccc3N2CCC1=O | – | 3.35 | – | – |

Continued by falling IC50 [1], values first:

| IC50 [1] [nM] | logP [2] | IC50 [3] [nM] | IC50 [4] [nM] | Compound |
| --- | --- | --- | --- | --- |
| 128 | 4.74 | 129 | – | CC1=C2CCc3cc(-c4ccccc4)ccc3N2CCC1=O |
| 121 | 4.86 | 120 | – | COC(=O)c1ccc(OC(=O)c2ccc3c(c2)CCC2=C(C)C(=O)CCN23)cc1 |
| 117 | 3.13 | 117 | – | COC(=O)c1ccc2c(c1)CCC1=C(C)C(=O)CCN12 |
| 111 | 4.64 | 112 | – | CC1=C2CCc3cc(OCc4ccccc4)ccc3N2CCC1=O |
| 96.8 | 4.96 | 97.7 | – | CC1=C2CCc3cc(C(=O)OCc4ccccc4)ccc3N2CCC1=O |
| 93 | 5.35 | 93.3 | – | CC1=C2CCc3cc(OCc4cccc(Cl)c4)ccc3N2CCC1=O |
| 92.9 | 5.35 | 93.3 | – | CC1=C2CCc3cc(OCc4ccc(Cl)cc4)ccc3N2CCC1=O |
| 83.7 | 5.52 | 83.2 | – | CC1=C2CCc3cc(OCc4ccc(C(F)(F)F)cc4)ccc3N2CCC1=O |
| 79 | 4.62 | 79.4 | – | CC1=C2CCc3cc(-c4cccs4)ccc3N2CCC1=O |
| 21.6 | 3.57 | 21.4 | – | C=Cc1ccc2c(c1)CCC1=C(C)C(=O)CCN12 |
| 14.2 | 5.54 | 14.1 | – | CC1=C2CCc3cc(/C=C\c4ccccc4)ccc3N2CCC1=O |
| 14 | 3.88 | 14.1 | – | CCc1ccc2c(c1)CCC1=C(C)C(=O)CCN12 |
| 8.75 | 5.49 | 8.71 | – | CC1=C2CCc3cc(C#Cc4ccccc4)ccc3N2CCC1=O |
| 8.1 | 3.88 | 8.13 | – | CC1=C2CCc3cc(Br)ccc3N2CCC1=O |
| 5.8 | 3.73 | 5.62 | – | CC1=C2CCc3cc(Cl)ccc3N2CCC1=O |
